Measurements collected from several papers.
Each line is one published result; the experiments were not run side by side.
Organism: Staphylococcus aureus
Read-out: microbial growth

| Structure (SMILES) | technique | strain | time | setting | MIC |
| --- | --- | --- | --- | --- | --- |
| Cc1ccc2nc(-c3cccnc3)[nH]c2c1 | broth dilution | ATCC29213 MSSA | – | – | 64 mg/L |
| O=C(Nc1ccc(Cl)c(C(F)(F)F)c1)N1CCc2ccccc2C1 | – | NCTC8325 | 24 h | – | 30 µM |
| O=C1NC(=S)S/C1=C\c1ccc(-c2ccc(N(c3ccccc3)c3ccccc3)cc2)cc1 | broth dilution | ATCC25923 | – | – | 250 mg/L |
| CC(C)Oc1c(NC(=O)c2ccc(NC(=O)[C@H](CC(N)=O)NC(=O)c3ccc(NC(=O)c4ccc(C#N)cc4)cc3)cc2)ccc(C(=O)O)c1O | – | ATCC29213 | – | – | > 64 mg/L |
| NC[C@@H]1O[C@H](O[C@H]2[C@@H](O)[C@H](O[C@@H]3[C@@H](O)[C@H](N)C[C@H](N)[C@H]3O[C@H]3O[C@H](CN)[C@@H](O)[C@H](O)[C@H]3N)O[C@@H]2CO)[C@H](N)[C@@H](O)[C@@H]1O | – | USA300 | – | – | 5 mg/L |
| CC1(C)S[C@@H]2[C@H](NC(=O)[C@H](N)c3ccccc3)C(=O)N2[C@H]1C(=O)O | broth dilution | CCARM3090 | – | – | 16 mg/L |
| CC(=O)NC[C@H]1CN(c2ccc(N3CCOCC3)c(F)c2)C(=O)O1 | broth dilution | MRSA NRS119 | – | drug-resistant strain | 32 µM |
| C/C=C(\C)c1cc(O)c(C)c(OC(=O)c2c(C)cc(O)c(Cl)c2O)c1 | broth dilution | CCARM3090 | – | – | 8 mg/L |
| CCCCCCCCCC(=O)Oc1c(C)c(O)c(C(=O)/C=C/c2ccccc2)c(OC)c1C | broth dilution | ATCC25923 | – | – | > 5000 mg/L |
| CN[C@H](CC(C)C)C(=O)N[C@H]1C(=O)N[C@@H](CC(N)=O)C(=O)N[C@H]2C(=O)N[C@H]3C(=O)N[C@H](C(=O)N[C@H](C(=O)O)c4cc(O)cc(O)c4-c4cc3ccc4O)[C@H](O)c3ccc(c(Cl)c3)Oc3cc2cc(c3O[C@@H]2O[C@H](CO)[C@@H](O)[C@H](O)[C@H]2O[C@H]2C[C@](C)(N)[C@H](O)[C@H](C)O2)Oc2ccc(cc2Cl)[C@H]1O | broth dilution | 16339 | – | – | 1 mg/L |
| O=C(Nc1ccc(F)c(F)c1)c1cc(Cl)ccc1O | broth dilution | ATCC29213 | – | – | 0.44 mg/L |
| O=C(O)c1ccc(Nc2ncc3c(n2)-c2ccc(Cl)cc2C(c2c(F)cccc2F)=NC3)cc1 | – | NCTC8325 | – | – | > 30 µM |
| NC[C@H]1O[C@H](O[C@H]2[C@H](O)[C@@H](O[C@H]3O[C@H](CO)[C@@H](O)[C@H](N)[C@H]3O)[C@H](N)C[C@@H]2N)[C@H](N)C[C@@H]1O | – | 129 | – | clinical isolate | > 100 µM |
| CC(C)Oc1c(N)ccc(C(=O)Nc2ccc(C(=O)N[C@@H](CC(N)=O)C(=O)Nc3ccc(C(=O)Nc4ccc(C(=O)Nc5ccc(C(=O)O)cc5)c(O)c4OC(C)C)cc3)cc2)c1O | – | ATCC29213 | – | – | > 64 mg/L |
| CO[C@H]1[C@H](O[C@H]([C@H]2O[C@@H](n3ccc(=O)[nH]c3=O)[C@H](O)[C@@H]2O)[C@H](NCCCNC(=O)[C@H](CC(C)C)NC(=O)[C@@H](NC(=O)N[C@H](C(=O)O)C(C)C)[C@@H]2CCNC(=N)N2)C(=O)O)O[C@H](CN)[C@H]1O | – | NEWMAN | – | – | > 80 mg/L |
| O=C(O)CN1C(=O)/C(=C/c2ccc(-c3ccc(N(c4ccccc4)c4ccccc4)cc3)c3ccccc23)NC1=S | broth dilution | ATCC6538 | – | – | > 1000 mg/L |
| C[C@@H](O)[C@H]1C(=O)N2C(C(=O)O)=C(S[C@H]3C[C@@H](C(=O)N4CC[C@H](NC(=O)CNC(=N)N)C4)N(C)C3)[C@H](C)[C@H]12 | – | MRSA | – | – | 8 mg/L |
| CC(C)Oc1c(NC(=O)c2ccc(NC(=O)[C@H](CC(N)=O)NC(=O)c3cccc(NC(=O)c4ccc(C#N)cc4)c3)cc2)ccc(C(=O)Nc2ccc(C(=O)O)cc2)c1O | – | ATCC29213 | – | – | > 64 mg/L |
| Cc1[nH]c(/C=C2\C(=O)Nc3ccccc32)c(C)c1CCC(=O)O | – | NCTC8325 | – | – | > 30 µM |
| O=C(CCCCCC[P+](c1ccccc1)(c1ccccc1)c1ccccc1)Nc1ccc(O)c(O)c1.[Br-] | broth dilution | ATCC43300 MRSA | 18 h | – | > 32 mg/L |
| Clc1ccccc1NCc1ccc(Oc2ccccn2)cc1 | – | – | – | – | 1.6 mg/L |

| Structure (SMILES) | technique | strain | time | setting | MIC |
| --- | --- | --- | --- | --- | --- |
| O=C(O)CN1C(=O)/C(=C/c2ccc(-c3ccc(N(c4ccccc4)c4ccccc4)cc3)c3ccccc23)SC1=S | broth dilution | ATCC25923 | – | – | 1000 mg/L |
| C/C=C(\C)c1cc(O)c(C)c(OC(=O)c2c(C)c(Cl)c(O)c(Cl)c2O)c1 | broth dilution | 16162 | – | – | 2 mg/L |
| Cc1ccc2nc(-c3ccc(N(C)C)cc3)[nH]c2c1 | broth dilution | ATCC29213 MSSA | – | – | 64 mg/L |
| O=C(O)c1cn(C2CC2)c2cc(N3CCNCC3)c(F)cc2c1=O | – | ATCC43300 | – | drug-resistant strain | 0.31 mg/L |
| Cc1cc(Nc2cc(CN3CCOCC3)c3nc(C)c(Cc4ccc(Cl)cc4F)n3n2)n[nH]1 | – | NCTC8325 | – | – | 30 µM |
| Cc1ccc2nc(-c3ccc4c(c3)OCO4)[nH]c2c1 | broth dilution | ATCC29213 MSSA | – | – | 256 mg/L |
| CCCCCCC#Cc1cncc(-c2nnc(SCc3ccc(Cl)c(F)c3)n2C)c1 | – | MRSA | – | drug-resistant strain | ≥ 20 mg/L |
| Clc1ccc(-c2nc3ccccc3n2Cc2ccccc2)cc1Cl | broth dilution | ATCC29213 MSSA | – | – | 8 mg/L |
| COC(=O)Nc1ccc(-c2nc(N3CCOCC3)c3cnn(C4CCN(Cc5cccnc5)CC4)c3n2)cc1 | – | NCTC8325 | – | – | > 30 µM |
| CC(=O)NC[C@H]1CN(c2ccc(N3CCOCC3)c(F)c2)C(=O)O1 | broth dilution | MRSA NRS123 USA400 | – | drug-resistant strain | 2 mg/L |
| CC(C)/N=C(\N)c1ccc(NC(=O)c2ccc(C(=O)Nc3ccc(/C(N)=N/C(C)C)cc3)cc2)cc1 | – | – | – | – | 4 mg/L |
| Clc1ccc(-c2nc3ccccc3n2Cc2ccccc2)cc1 | broth dilution | ATCC29213 MSSA | – | – | 64 mg/L |
| COc1cc2c(N3CCN(C(=O)Nc4ccc(OC(C)C)cc4)CC3)ncnc2cc1OCCCN1CCCCC1 | – | NCTC8325 | – | – | > 30 µM |
| Cc1nc(O)n2ncc(Cl)c2n1 | – | – | – | – | > 128 mg/L |
| Cc1cccc(-c2[nH]c(C(C)(C)C)nc2-c2ccc3nccnc3c2)n1 | – | NCTC8325 | – | – | > 30 µM |
| Cc1ccc(C)n1-c1ccc(-c2n[nH]c(=S)[nH]2)cc1 | broth dilution | ATCC11632 | 18 h | – | 4 mg/L |
| COc1cccc(OC)c1C(=O)N[C@@H]1C(=O)N2[C@@H]1SC(C)(C)[C@@H]2C(=O)O | broth dilution | ATCCBAA44 | – | – | 1020 mg/L |
| CSc1ccc(-c2nc3ccc(C)cc3[nH]2)cc1 | broth dilution | ATCC29213 MSSA | – | – | 16 mg/L |
| CC(C)Oc1c(NC(=O)c2ccc(NC(=O)[C@H](CC(N)=O)NC(=O)c3ccc(NC(=O)c4ccc([N+](=O)[O-])cc4)cc3)cc2)ccc(C(=O)Nc2ccc(C(=O)O)c(F)c2)c1O | – | ATCC29213 | – | – | 2 mg/L |
| CNC(=O)c1cc(Oc2ccc(NC(=O)Nc3ccc(Oc4ccccc4)cc3)cc2)ccn1 | – | NCTC8325 | – | – | > 100 µM |
| CC1=NN(CNc2ccc(Cl)cc2)C(=O)C1=NNn1c(-c2ccccc2)nc2ccccc2c1=O | broth dilution | – | 24 h | – | 51.5 µM |
